ADAM10 inh – human ADAM10 inhibitors, primary screen, biochemical, QFRET, HTS | AID 720582, 2013 | Disintegrin and metalloproteinase domain-containing protein 10 (Homo sapiens), O14672 | recombinant ADAM10, EDANS/DABCYL FRET peptide cleavage, 3 h | hit rate 0.62% among 370,000 | inhibition, % at 7 µM;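 active means inhibition above a per-campaign cutoff equal to the mean of compounds falling between control-based bounds plus 3 SD, cut at about 20% in these data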;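 further: 0% = DMSO wells while the 100% control is not disclosed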
FAS-TE inh – FAS thioesterase domain inhibitors, primary screen, biochemical, fluorescence intensity, uHTS; Fatty acid synthase (Homo sapiens), P49327; recombinant FAS-TE, OMFH fluorogenic substrate, fluorescence endpoint; inhibition, % at 15 µM; hit rate 0.67% among 360,000;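 active means compounds whose normalised, plate-corrected inhibition of enzyme fluorescence in the single-dose primary screen is 50% or more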;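 further: 0% = DMSO with enzyme and 100% = substrate without enzyme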
SENP1 FRET inh – human SENP1 catalytic domain inhibitors, primary screen, biochemical, FRET, uHTS; recombinant SENP1 catalytic domain, CyPet-SUMO1-YPet FRET cleavage; inhibition, % at 10 µM; hit rate 0.21% among 360,000;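 active means inhibition at least 30% at 10 µM, raw YFP signal under a set limit, fluorescence ratio 0.5 to 1.5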;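 further: 0% = enzyme with DMSO and 100% = no enzyme wells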
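Test system: recombinant human SENP1 catalytic domain, His6-tagged / Medium: pH 8 Tris buffer with EDTA, NaCl, BME, BSA, NP40, catalase / Also added: SUMO1 FRET substrate flanked by Cypet and Ypet, 25 nM / Times: 50 min reaction at room temperature / Signal: FRET, CFP and YFP emission / Control set: no-enzyme low control and enzyme-plus-DMSO high control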
ADAM17 inh – ADAM17 inhibitors, primary screen, biochemical, QFRET; recombinant ADAM17, EDANS/DABCYL FRET peptide cleavage; inhibition, % at 6.95 µM; hit rate 0.83% among 370,000; AID 720648, 2013;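 active means inhibition above the mean of compounds lying between control limits plus 3 SD, set per campaign, cut at about 8.5% in these data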;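 further: 0% = DMSO-only wells as the low control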
Target sequence (P78536 215-824 limits assumed): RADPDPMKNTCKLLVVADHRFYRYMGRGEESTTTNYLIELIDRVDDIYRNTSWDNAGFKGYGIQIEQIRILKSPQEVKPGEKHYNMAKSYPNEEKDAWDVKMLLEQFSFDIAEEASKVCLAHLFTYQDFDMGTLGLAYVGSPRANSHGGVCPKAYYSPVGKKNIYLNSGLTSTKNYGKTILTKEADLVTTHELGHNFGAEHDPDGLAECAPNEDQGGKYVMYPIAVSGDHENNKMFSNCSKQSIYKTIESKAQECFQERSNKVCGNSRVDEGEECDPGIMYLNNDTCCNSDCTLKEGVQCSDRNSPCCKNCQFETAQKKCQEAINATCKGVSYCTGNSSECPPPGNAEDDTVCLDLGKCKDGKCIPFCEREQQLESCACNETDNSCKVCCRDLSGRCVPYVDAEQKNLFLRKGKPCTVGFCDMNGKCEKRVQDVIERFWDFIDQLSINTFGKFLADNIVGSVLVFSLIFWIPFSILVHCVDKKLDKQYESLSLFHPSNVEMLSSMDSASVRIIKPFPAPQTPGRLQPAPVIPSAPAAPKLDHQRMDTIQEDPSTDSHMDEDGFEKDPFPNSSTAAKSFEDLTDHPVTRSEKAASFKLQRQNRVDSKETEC
ADAM10 confirm – human ADAM10 inhibitors, confirmation, biochemical, QFRET, triplicate; inhibition, % at 6.95 µM; hit rate 1% among 2,100; shares compounds with ADAM10 inh; ADAM10 QFRET peptide cleavage, EDANS fluorescence;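 active means inhibition above about 20% chosen separately for each screening run, limit read from the data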;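 further: 0% = DMSO wells and 100% = marimastat wells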
ADAM17 ctr – ADAM17 inhibitors, counter-screen for ADAM10 exosite inhibitor project, biochemical, QFRET, high throughput; hit rate 0.5% among 2,100; inhibition, % at 6.95 µM; shares compounds with ADAM10 inh; AID 743214, 2013; ADAM17 QFRET peptide cleavage, EDANS fluorescence;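 active means mean triplicate inhibition above the solvent-only control wells' mean plus 3 SD, cut at about 12% in these data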;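 further: 0% = DMSO wells and 100% = marimastat wells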
ADAM10 counter – ADAM10 inhibitors, counter-screen for ADAM17 exosite inhibitor project, biochemical, FRET, human ADAM10 | recombinant ADAM10, EDANS/DABCYL FRET peptide cleavage, 3 h | hit rate 47% among 2,900 | shares compounds with ADAM17 inh | AID 743256, 2014 | inhibition, % at 6.95 µM;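 active means mean inhibition over the triplicate runs exceeds the activity threshold set in the earlier primary screen, cut at about 20% in these data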;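 further: 0% = DMSO wells and 100% = marimastat wells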
ADAM17 confirm – ADAM17 inhibitors, hit retest, confirmation, biochemical, QFRET peptide cleavage; shares compounds with ADAM17 inh; recombinant ADAM17, EDANS/DABCYL QFRET peptide cleavage; inhibition, % at 6.95 µM; hit rate 65% among 2,900; AID 743257, 2014;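 active means mean inhibition across replicates above the hit cutoff set in the primary screen, cut at about 8.5% in these data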;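 further: 0% = DMSO wells and 100% = marimastat wells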
Active calls of the source: *; x = not tested or not shown. In the library only some 1.9% were active in any assay of this set; here they are far more common.

SMILES	ADAM10 inh	FAS-TE inh	SENP1 FRET inh	ADAM17 inh	ADAM10 counter	ADAM17 confirm	others
CN1/C(=C\C=C2C(=O)NC(=O)NC2=O)C(C)(C)c2ccccc21	16	-47	-36	7	x	x
O=P(OCCCl)(OCCCl)OCCCl	-28	x	x	-5	x	x
Cc1cc(O)c2c(c1)OC(C)(C)C1=C2CC(C)CC1 (centres undefined)	12	20	0	12*	30*	14*
O=[N+]([O-])c1ccccc1CN1CC=C(c2ccc(F)cc2)CC1	-4	26	-3	-2	x	x
CCn1nc(-c2ccccc2)nc2c(=O)n(C)c(=O)nc1-2	x	-7	-2	x	x	x
CC(NC(=O)OCc1ccccc1)P(=O)(Oc1ccccc1)Oc1ccccc1 (centres undefined)	9	x	x	1	x	x
O=c1[nH]c2ccccc2n1C1CCN(C(c2cccs2)c2nnnn2Cc2ccccc2)CC1 (centres undefined)	13	20	0	11*	38*	18*
CC(C)c1ccc(C(c2c(O)c3ccccc3oc2=O)c2c(O)c3ccccc3oc2=O)cc1	23*	45	-1	9.6*	34*	23*	ADAM10 confirm=8;ADAM17 ctr=1
O=c1c2ccccc2nc(/C=C/c2ccccc2O)n1-c1ccccc1O	-15	-29	49*	-4	x	x
C[N+]1=C(N)NC2=C3CCCCC3ONC2C1 (centres undefined)	-12	x	x	-4	x	x
C=CCN1C(=O)/C(=C\c2ccc(N3CCOCC3)o2)C(=O)NC1=S	-4	-9	40*	2	x	x
COC(=O)C1=C(c2ccc(-c3ccccc3)c(F)c2)C[C@@H]2CC[C@H]1N2C(=O)NCCOc1ccccc1	38*	36	3	18*	38*	19*	ADAM10 confirm=5;ADAM17 ctr=2
N#CCC[C@@H]1CC[C@]2(CCCN(Cc3ccccn3)C2)O1	-2	x	x	-2	x	x
O=c1[nH]c2ccccc2n1C1CCN(C(c2ccccc2OC(F)(F)F)c2nnnn2Cc2ccccc2)CC1 (centres undefined)	13	38	-2	12*	42*	20*
COc1ccc([C@@H]2C[C@H]3[C@@H](CN2)CON3C)cc1	-2	x	x	-3	x	x
O=C(NC1CCCCC1)N1Cc2cc(Br)ccc2-n2nncc2C1	-5	x	x	-2	x	x
CC(c1ccccc1)n1cncc1C(=O)O (centres undefined)	3	-8	-3	9.4*	15	11*
C=CCN(CC#CCO)Cc1ccc(OC)cc1OC	-1	x	x	-2	x	x
CC(C)c1ccc(-n2c(O)c(C=NC(CCS(C)=O)C(=O)O)c(=O)[nH]c2=S)cc1 (centres undefined)	14	-2	-1	9.2*	16	8
CCc1sc(C(=O)N2CCC3(CC2)OCCO3)cc1Br	-3	-1	1	-3	x	x
CC(NC(=O)OC1CC2CCC1(C)C2(C)C)P(=O)(Oc1ccccc1)Oc1ccccc1 (centres undefined)	-1	x	x	-2	x	x
CC(C)NS(=O)(=O)c1ccc(OCC(=O)N2CCN(Cc3ccc4c(c3)OCO4)CC2)c(Cl)c1	8	50*	2	1	x	x
O=C(CNCc1c(F)cccc1F)N1CCC2(CC1)OCCO2	-2	x	x	0	x	x
O=C(c1cc2c(s1)CCCCCC2)N1CCC2(CC1)OCCO2	3	5	2	8.7*	3	12*
COc1ccc(-n2nnnc2C(c2cc3ccccc3o2)N2CCC(n3c(=O)[nH]c4ccccc43)CC2)cc1 (centres undefined)	18	40	0	9.6*	28*	13*
SMILES	ADAM10 inh	FAS-TE inh	SENP1 FRET inh	ADAM17 inh	ADAM10 counter	ADAM17 confirm	others
CSCCC(c1nnnn1C1CCCC1)N1CCC(n2c(=O)[nH]c3ccccc32)CC1 (centres undefined)	4	-1	-1	9.2*	16	11*
COc1ccc(C(=O)Nc2cccc(S(=O)(=O)NCc3ccco3)c2)cc1	11	4	-2	8.7*	23*	15*
CC1Oc2cc3c(-c4c(O)cc(O)c5c(O)c6c(cc45)OC(C)C(C)C6=O)c(O)cc(O)c3c(O)c2C(=O)C1C (centres undefined)	x	22	65*	x	x	x
CCCCN1CCN(C(=O)COc2cc(=O)n(C)c3ccccc23)CC1	-2	x	x	-3	x	x
O=C(O)CCl	-7	x	x	2	x	x
Cc1cccc(C(C)c2cnc[nH]2)c1C (centres undefined)	-6	x	x	-1	x	x
CCCC(=O)N1c2ccc(Cl)cc2C(c2ccccc2)=NCC1C(=O)NC(C)(C)C (centres undefined)	1	x	x	1	x	x
CC1=CC(C)CC(C)OC(=O)CC(c2ccc(O)cc2)NC(=O)C(Cc2c(Br)[nH]c3ccccc23)N(C)C(=O)C(C)NC(=O)C(C)C1 (centres undefined)	25*	14	-1	8.9*	30*	18*	ADAM10 confirm=2;ADAM17 ctr=1
COc1ccc(-n2nnnc2C(CCc2ccccc2)N2CCC3(CC2)C(=O)NCN3c2ccccc2)cc1 (centres undefined)	28*	41	1	12*	33*	18*	ADAM10 confirm=10;ADAM17 ctr=3
COc1ccc(OC)c(NP(=O)(Oc2ccccc2)Oc2ccccc2)c1	32*	21	3	10*	8	6	ADAM10 confirm=0;ADAM17 ctr=1
COCCNC(=O)N1[C@H]2CC[C@@H]1C(C(=O)OC)=C(c1ccc(-c3ccccc3)c(F)c1)C2	-4	-10	3	-3	x	x
CN1C(=O)/C(=C\c2ccc(N3CCCCC3)o2)C(=O)NC1=S	-5	-8	88*	0	x	x
CCOC(=O)[C@]12Cc3cc(Cl)ccc3[C@H]1N(C)C(=O)c1cc(OC)ccc12	-10	27	2	-4	x	x

Assay outcomes deposited in PubChem BioAssay by several laboratories.
